Experimental data from ChEMBL document CHEMBL1153305, “Preparation and characterization of N-(3-pyridinyl) spirocyclic diamines as ligands for nicotinic acetylcholine receptors” (Bioorg Med Chem Lett, 2009).
Calls of active or inactive are those of the source. The calls are words filed in the database; no cut-off is given here.

Experiments:
[1] = biological target: T1, Neuronal acetylcholine receptor; alpha4/beta2 (Homo sapiens, UniProt P17787+P43681); assay: Agonist activity at human recombinant alpha4beta2 nAChR expressed in human IMR32 cells assessed as calcium dynamics by FLIPR assay relative to nicotine; type: functional, cell-based
Method in brief: (§1)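 A cell line expressing human recombinant α4β2 nAChR. Agonism was read as intracellular Ca2+ dynamics by FLIPR. Values are averages of six replicates.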

[2] = biological target: T2, Neuronal acetylcholine receptor; alpha3/beta4 (Homo sapiens, UniProt P30926+P32297); assay: Agonist activity at human […] nAChR expressed in human IMR32 cells assessed as calcium dynamics by FLIPR assay relative to nicotine; type: functional, cell-based; settings: IMR-32
Method in brief: (§2)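 Endogenous α3β4* nAChR in the human neuroblastoma line IMR-32. Agonism was measured as intracellular Ca2+ dynamics by FLIPR, testing up to 100 μM. Values are averages of six replicates.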

Mus musculus [3] = assay: Decrease in body temperature in mouse at 65 umol/kg, ip; type: functional, organism-based
Mus musculus [4] = assay: Analgesic activity in mouse assessed hypolocomotion at 65 umol/kg, ip; type: functional, organism-based
Mus musculus [5] = assay: Analgesic activity in mouse at 62 umol/kg, ip; type: functional, organism-based
Method in brief: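 Mouse hot plate analgesia model. The compound was given ip, with 62 μmol/kg as the highest dose tested.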

[6] = biological target: T2, Neuronal acetylcholine receptor; alpha3/beta4; assay: Agonist activity at human […] nAChR expressed in human IMR32 cells assessed as calcium dynamics by FLIPR assay; type: functional, cell-based, IMR-32; method in brief: as §2
[7] = biological target: Neuronal acetylcholine receptor; alpha4/beta2 (Rattus norvegicus, UniProt P09483+P12390); assay: Displacement of [3H]cytisine from alpha4beta2 nAChR in rat brain membrane; type: cell membranes
[8] = biological target: T1, Neuronal acetylcholine receptor; alpha4/beta2; assay: Agonist activity at human recombinant alpha4beta2 nAChR expressed in human IMR32 cells assessed as calcium dynamics by FLIPR assay; type: functional, cell-based; method in brief: as §1
Mus musculus [9] = assay: Toxicity in mouse assessed as behavioral effect at 65 mg/kg, ip; type: organism-based; design: dose 65 mg/kg, route intraperitoneal; settings: in vivo

Sequence of Neuronal acetylcholine receptor; alpha4/beta2 (Rattus norvegicus, UniProt P09483+P12390) (P09483 whole entry): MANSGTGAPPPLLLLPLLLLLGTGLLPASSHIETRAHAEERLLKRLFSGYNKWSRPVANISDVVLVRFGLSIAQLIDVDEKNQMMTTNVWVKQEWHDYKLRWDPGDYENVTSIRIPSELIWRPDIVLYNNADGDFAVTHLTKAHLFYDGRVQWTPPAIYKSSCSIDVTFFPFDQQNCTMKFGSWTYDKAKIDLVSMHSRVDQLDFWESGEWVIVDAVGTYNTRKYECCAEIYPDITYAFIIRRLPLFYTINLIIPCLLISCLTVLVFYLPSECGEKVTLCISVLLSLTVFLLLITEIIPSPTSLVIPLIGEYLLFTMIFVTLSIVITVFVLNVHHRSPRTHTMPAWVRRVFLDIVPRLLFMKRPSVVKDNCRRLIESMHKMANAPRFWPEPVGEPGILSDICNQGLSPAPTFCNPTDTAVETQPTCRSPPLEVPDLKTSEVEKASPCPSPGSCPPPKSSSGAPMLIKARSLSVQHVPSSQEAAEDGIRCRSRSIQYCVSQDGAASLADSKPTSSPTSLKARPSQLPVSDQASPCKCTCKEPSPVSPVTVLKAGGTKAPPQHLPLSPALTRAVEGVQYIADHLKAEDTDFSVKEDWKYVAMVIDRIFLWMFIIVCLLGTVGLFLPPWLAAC
Sequence of Neuronal acetylcholine receptor; alpha4/beta2 (Rattus norvegicus, UniProt P09483+P12390) (P12390 whole entry): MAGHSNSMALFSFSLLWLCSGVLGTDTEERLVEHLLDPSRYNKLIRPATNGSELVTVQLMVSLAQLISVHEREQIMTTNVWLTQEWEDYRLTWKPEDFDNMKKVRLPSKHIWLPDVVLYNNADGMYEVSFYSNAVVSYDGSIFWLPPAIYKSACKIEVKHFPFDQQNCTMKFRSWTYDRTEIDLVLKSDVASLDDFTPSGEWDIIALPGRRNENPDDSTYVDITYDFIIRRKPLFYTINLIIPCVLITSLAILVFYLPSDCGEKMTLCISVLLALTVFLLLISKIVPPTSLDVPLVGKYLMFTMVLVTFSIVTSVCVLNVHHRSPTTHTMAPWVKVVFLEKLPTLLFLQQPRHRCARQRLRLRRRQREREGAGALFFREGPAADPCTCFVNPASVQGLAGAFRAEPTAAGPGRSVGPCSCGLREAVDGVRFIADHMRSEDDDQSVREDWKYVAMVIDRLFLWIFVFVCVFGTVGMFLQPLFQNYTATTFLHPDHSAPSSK
T1 sequence (P17787 whole entry): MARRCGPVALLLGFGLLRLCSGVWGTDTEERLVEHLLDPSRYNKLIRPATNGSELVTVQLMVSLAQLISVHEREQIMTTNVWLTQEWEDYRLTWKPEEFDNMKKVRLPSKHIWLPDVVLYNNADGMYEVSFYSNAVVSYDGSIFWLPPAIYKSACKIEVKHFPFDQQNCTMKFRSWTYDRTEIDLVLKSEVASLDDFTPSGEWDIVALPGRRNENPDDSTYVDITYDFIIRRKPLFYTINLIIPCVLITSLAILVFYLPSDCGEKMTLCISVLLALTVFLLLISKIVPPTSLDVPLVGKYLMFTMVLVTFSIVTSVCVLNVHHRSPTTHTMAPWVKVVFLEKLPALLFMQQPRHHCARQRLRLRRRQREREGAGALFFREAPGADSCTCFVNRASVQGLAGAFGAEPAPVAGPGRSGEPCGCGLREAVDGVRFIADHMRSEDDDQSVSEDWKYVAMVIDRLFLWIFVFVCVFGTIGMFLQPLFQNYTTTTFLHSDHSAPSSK
T1 sequence (P43681 whole entry): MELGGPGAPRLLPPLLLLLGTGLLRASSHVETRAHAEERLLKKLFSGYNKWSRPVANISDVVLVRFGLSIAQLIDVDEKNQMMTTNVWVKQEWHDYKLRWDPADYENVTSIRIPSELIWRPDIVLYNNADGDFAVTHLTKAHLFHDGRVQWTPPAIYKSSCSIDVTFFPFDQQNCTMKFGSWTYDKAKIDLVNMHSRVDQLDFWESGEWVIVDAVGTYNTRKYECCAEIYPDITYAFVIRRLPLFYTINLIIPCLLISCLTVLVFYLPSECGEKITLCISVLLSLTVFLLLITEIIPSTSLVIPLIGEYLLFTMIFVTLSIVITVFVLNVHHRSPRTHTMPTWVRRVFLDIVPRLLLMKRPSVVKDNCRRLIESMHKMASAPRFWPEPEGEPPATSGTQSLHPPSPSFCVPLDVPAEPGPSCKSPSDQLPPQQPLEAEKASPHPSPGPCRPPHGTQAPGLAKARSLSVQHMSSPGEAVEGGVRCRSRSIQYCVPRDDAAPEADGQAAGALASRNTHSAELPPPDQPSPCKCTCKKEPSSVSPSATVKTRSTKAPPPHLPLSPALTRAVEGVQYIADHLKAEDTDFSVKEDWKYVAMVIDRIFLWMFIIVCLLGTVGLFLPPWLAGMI
T2 sequence (P30926 whole entry): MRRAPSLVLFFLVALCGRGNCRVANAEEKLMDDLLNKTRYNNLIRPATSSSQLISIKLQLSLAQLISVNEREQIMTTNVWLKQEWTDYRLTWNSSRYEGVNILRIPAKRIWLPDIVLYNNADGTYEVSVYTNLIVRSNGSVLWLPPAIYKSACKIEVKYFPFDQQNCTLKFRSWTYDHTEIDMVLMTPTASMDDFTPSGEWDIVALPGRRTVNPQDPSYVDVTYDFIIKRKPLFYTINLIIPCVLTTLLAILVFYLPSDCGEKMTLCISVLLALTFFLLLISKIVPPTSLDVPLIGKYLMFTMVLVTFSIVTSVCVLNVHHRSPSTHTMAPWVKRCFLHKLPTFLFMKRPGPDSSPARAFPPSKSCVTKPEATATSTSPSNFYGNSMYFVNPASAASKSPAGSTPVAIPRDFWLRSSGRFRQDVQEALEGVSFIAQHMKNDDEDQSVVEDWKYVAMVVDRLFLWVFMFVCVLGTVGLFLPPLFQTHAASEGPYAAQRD
T2 sequence (P32297 whole entry): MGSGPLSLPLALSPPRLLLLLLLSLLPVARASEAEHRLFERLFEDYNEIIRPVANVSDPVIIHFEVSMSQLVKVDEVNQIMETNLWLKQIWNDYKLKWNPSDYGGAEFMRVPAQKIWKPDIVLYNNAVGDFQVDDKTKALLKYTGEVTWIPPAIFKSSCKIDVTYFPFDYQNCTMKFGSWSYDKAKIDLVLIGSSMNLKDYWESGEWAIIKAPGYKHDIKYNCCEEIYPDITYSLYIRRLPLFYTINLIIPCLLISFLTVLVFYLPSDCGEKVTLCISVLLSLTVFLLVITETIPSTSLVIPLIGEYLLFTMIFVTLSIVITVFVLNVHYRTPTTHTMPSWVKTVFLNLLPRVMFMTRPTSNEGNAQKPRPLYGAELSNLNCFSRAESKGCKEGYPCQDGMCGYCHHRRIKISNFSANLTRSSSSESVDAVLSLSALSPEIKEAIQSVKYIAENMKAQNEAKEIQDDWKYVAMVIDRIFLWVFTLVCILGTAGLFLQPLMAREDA

SMILES	Activity [1] [%]	Activity [2] [%]	Activity (Mus musculus [3])	Activity (Mus musculus [4])	Activity (Mus musculus [5])	EC50 [6] [nM]	Ki [7] [nM]	EC50 [8] [nM]	Activity (Mus musculus [9])
Clc1ccc(N2CCC3(CCN3)C2)cn1 (stereo not drawn)	48	23	Active	Active	Active	6900	21	2500	–
c1cncc(N2CCC3(CCN3)C2)c1 (stereo not drawn)	44	4	–	–	–	> 100000	11	25000	Non-toxic
Clc1ccc(C2CC3CCC2N3)cn1 (stereo not drawn)	154	132	–	–	–	–	–	–	–
Clc1ccc(OC[C@H]2CCN2)cn1 [TEBANICLINE]	115	169	–	–	–	190	0.048	20	–
c1cncc(N2CCC3(CCNC3)C2)c1 (stereo not drawn)	4	10	–	–	–	> 100000	74	> 100000	–
c1cncc(N2CC3CNC3C2)c1 (stereo not drawn)	122	90	–	–	–	6100	1.2	1600	–
c1cncc(N2CC3CC2CN3)c1 (stereo not drawn)	–	108	–	–	–	6400	–	–	–
Clc1ccc(N2CCC3(CCCN3)C2)cn1 (stereo not drawn)	6	8	–	–	–	> 100000	48	> 100000	–
c1cncc(N2CCC3(CCCN3)C2)c1 (stereo not drawn) [TC-2216]	20	15	–	–	–	> 100000	33	> 100000	–
Clc1ccc(N2CCC3(CCNC3)C2)cn1 (stereo not drawn)	9	2	–	–	–	> 100000	240	> 100000	–
